Assay results from different studies.
Compare with care: the assays were run in different laboratories.
MAL12: Alpha-glucosidase MAL12 (MAL12, Saccharomyces cerevisiae S288c, UniProt P53341)
ADRA1A: Alpha-1A adrenergic receptor (ADRA1A, Homo sapiens, UniProt P35348)
FABP1: Fatty acid-binding protein, liver (FABP1, Homo sapiens, UniProt P07148)
MAOA: Amine oxidase [flavin-containing] A (MAOA, Homo sapiens, UniProt P21397)

| SMILES | target | test | conditions | measurement | value |
| --- | --- | --- | --- | --- | --- |
| CN1C(=S)N(c2ccccc2)C(=O)/C1=C1/C(=O)N(C)c2ccc(Cl)cc21 | MAL12 | enzyme activity, inhibitor, absorbance | – | IC50 | 157 µM |
| CCOC(=O)c1ccc(OC(=O)CCCCCN=C(N)N)cc1 | Kallikrein-7 (KLK7, Homo sapiens, UniProt P49862) | enzyme activity, inhibitor | – | IC50 | 15.6 µM |
| COc1cc2c3c(c1OC)-c1c(OC)ccc(Br)c1CC3N(C)CC2 (stereo not shown) | ADRA1A | cell-free assay, radioligand | – | Ki | 0.016 µM |
| COc1cc(O)cc(/C=C/c2ccc(O)cc2)c1 | MAL12 | enzyme activity, inhibitor, absorbance | pH 6.8 | IC50 | 11.7 µM |
| COc1cc2c(cc1OC)CN(CCc1ccc(NC(=O)c3cccc4c(=O)c5cccc(OC)c5[nH]c34)cc1)CC2 | ADRA1A | cell-free assay | – | Ki | 0.183 µM |
| O=C(Nc1ccc([N+](=O)[O-])cc1Cl)c1cc(Cl)ccc1O | FABP1 | ligand displacement, fluorescence | – | Kd | 9.69 µM |
| CCc1ccc(N2C(=O)/C(=C3/C(=O)N(C)c4ccc(Cl)cc43)NC2=S)cc1 | MAL12 | enzyme activity, inhibitor, absorbance | – | IC50 | 128 µM |
| COc1cc2c3c(c1OC)-c1c(OC)ccc(Cl)c1CC3N(C)CC2 (racemic) | ADRA1A | cell-free assay, radioligand | – | Ki | 0.023 µM |
| O=P(Oc1ccccc1)(Oc1ccccc1)C(NCc1cncc2ccccc12)c1ccc(O)cc1 (stereo not shown) | sn-1-specific diacylglycerol lipase ABHD11 (ABHD11, Homo sapiens, UniProt Q8NFV4) | enzyme activity, inhibitor | lysate | IC50 | 1.9 µM |
| Cc1cc(SC2=C(O)C[C@@](CCc3ccc(N)cc3)(C(C)C)OC2=O)c(C(C)(C)C)cc1CO | FABP1 | ligand displacement, fluorescence | – | Kd | 1.68 µM |
| CC[C@H](C)[C@H](NC(=O)[C@H](C)NC(=O)[C@H](CCC(=O)O)NC(=O)[C@H](Cc1c[nH]cn1)NC(=O)[C@H](CC(C)C)NC(=O)[C@@H](NC(=O)[C@H](Cc1ccccc1)NC(=O)[C@H](CO)NC(=O)[C@@H](NC(=O)[C@H](CC(C)C)NC(=O)[C@H](CC(=O)O)NC(=O)[C@H](CC(C)C)NC(=O)[C@@H]1CCCN1)[C@@H](C)O)C(C)C)C(=O)O | MAOA | enzyme activity, inhibitor, fluorescence | – | IC50 | 73 µM |
| O=S(=O)(O)C(F)(F)C(F)(F)C(F)(F)C(F)(F)C(F)(F)C(F)(F)F | FABP1 | ligand displacement, fluorescence | – | Kd | 11.2 µM |
| CC[C@H](C)[C@H](N)C(=O)N1CCC[C@H]1C(=O)N1CCC[C@H]1C(=O)NCC(=O)N[C@H](C(=O)N1CCC[C@H]1C(=O)N[C@@H](Cc1ccc(O)cc1)C(=O)O)C(C)C | MAOA | enzyme activity, inhibitor, fluorescence | – | IC50 | 829 µM |
